We go through one molecule from ChEMBL document CHEMBL3124926, “Identification of highly efficacious glucocorticoid receptor agonists with a potential for reduced clinical bone side effects” (J Med Chem, 2014).

Series [1] concerns Mus musculus. The series is described as follows: Toxicity in collagen-induced B10.RIII mouse arthritis model assessed as change in femur cortical thickness at 30 mg/kg, po qd for 35 days relative to 30% cremophor-treated control. It counts as organism-based. Details: dose 30 mg/kg, route oral. As to conditions: in vivo, 840 h. The gist of the method: (§1)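 Female B10.RIII mice were immunized with porcine type II collagen in complete Freund's adjuvant, enrolled at arthritis onset (10/group), and dosed orally once daily for five weeks in 30% cremophor vehicle. Four paws were scored 1–4 (max 16), as AUC. Serum biomarkers were taken at day 35. Femur cortical thickness was measured by microCT in non-immunized, age-matched mice dosed identically.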

Series [2] relates to Mus musculus. Kind of series: Toxicity in collagen-induced B10.RIII mouse arthritis model assessed as change in femur cortical thickness at 3 mg/kg, po qd for 35 days relative to 30% cremophor-treated control. It counts as organism-based. On the set-up: dose 3 mg/kg, route oral. As to conditions: in vivo, 840 h. An outline of the steps: as §1
For series [3], the system named is Mus musculus. Kind of series: Toxicity in collagen-induced B10.RIII mouse arthritis model assessed as change in femur cortical thickness at 30 mg/kg, po qd for 35 days relative to 1% methylcellulose-treated control. It counts as organism-based. On the set-up: dose 30 mg/kg, route oral. To be noted: in vivo, 840 h. The gist of the method:
(§2)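 Female B10.RIII mice were immunized at 12–15 weeks with porcine type II collagen emulsified in complete Freund's adjuvant (100 μg intradermal, tail base). Animals were enrolled at first arthritis signs, 10 per group, and dosed orally once daily for five weeks in 1% methylcellulose. Paws were scored 1–4 each (max 16), with AUC taken. Serum was collected at day 35. Femur cortical thickness was measured by microCT in non-immunized, age-matched mice given the same dosing.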

Series [4] concerns Mus musculus. Kind of series: Toxicity in collagen-induced B10.RIII mouse arthritis model assessed as change in femur cortical thickness at 3 mg/kg, po qd for 35 days relative to 1% methylcellulose-treated control. The class given is organism-based. Details: dose 3 mg/kg, route oral. As to conditions: in vivo, 840 h. An outline of the steps: as §2
For series [5], the system named is Mus musculus. The series is described as follows: Toxicity in collagen-induced B10.RIII mouse arthritis model assessed as change in insulin level at 30 mg/kg, po qd for 35 days relative to 30% cremophor-treated control. As to conditions: in vivo, 840 h. On the set-up: dose 30 mg/kg, route oral. It counts as organism-based. The gist of the method:
as §1

Series [6] deals with Mus musculus. Kind of series: Toxicity in collagen-induced B10.RIII mouse arthritis model assessed as change in insulin level at 3 mg/kg, po qd for 35 days relative to 30% cremophor-treated control. It counts as organism-based. Details: dose 3 mg/kg, route oral. As to conditions: in vivo, 840 h. An outline of the steps:
as §1

For series [7], the system named is Mus musculus. Kind of series: Toxicity in collagen-induced B10.RIII mouse arthritis model assessed as change in insulin level at 30 mg/kg, po qd for 35 days relative to 1% methylcellulose-treated control. To be noted: in vivo, 840 h. It counts as organism-based. On the set-up: dose 30 mg/kg, route oral. An outline of the steps:
as §2

For series [8], the system named is Mus musculus. Kind of series: Toxicity in collagen-induced B10.RIII mouse arthritis model assessed as change in insulin level at 3 mg/kg, po qd for 35 days relative to 1% methylcellulose-treated control. It counts as organism-based. On the set-up: dose 3 mg/kg, route oral. To be noted: in vivo, 840 h. The gist of the method:
as §2

Series [9] concerns Mus musculus. Kind of series: Toxicity in collagen-induced B10.RIII mouse arthritis model assessed as change in free fatty acid level at 30 mg/kg, po qd for 35 days relative to 30% cremophor-treated control. It counts as organism-based. As to conditions: in vivo, 840 h. Details: dose 30 mg/kg, route oral. The gist of the method:
as §1

Series [10] concerns Mus musculus. The series is described as follows: Toxicity in collagen-induced B10.RIII mouse arthritis model assessed as change in free fatty acid level at 3 mg/kg, po qd for 35 days relative to 30% cremophor-treated control. It counts as organism-based. Details: dose 3 mg/kg, route oral. To be noted: in vivo, 840 h. The gist of the method:
as §1

Series [11] relates to Mus musculus. Kind of series: Toxicity in collagen-induced B10.RIII mouse arthritis model assessed as change in free fatty acid level at 30 mg/kg, po qd for 35 days relative to 1% methylcellulose-treated control. The class given is organism-based. Details: dose 30 mg/kg, route oral. To be noted: in vivo, 840 h. An outline of the steps: as §2
Series [12] concerns Mus musculus. Kind of series: Toxicity in collagen-induced B10.RIII mouse arthritis model assessed as change in free fatty acid level at 3 mg/kg, po qd for 35 days relative to 1% methylcellulose-treated control. As to conditions: in vivo, 840 h. On the set-up: dose 3 mg/kg, route oral. The class given is organism-based. The gist of the method: as §2
For series [13], the system named is Mus musculus. The series is described as follows: Toxicity in collagen-induced B10.RIII mouse arthritis model assessed as change in triglyceride level at 30 mg/kg, po qd for 35 days relative to 1% methylcellulose-treated control. The class given is organism-based. On the set-up: dose 30 mg/kg, route oral. As to conditions: in vivo, 840 h. An outline of the steps: as §2

The test system of series [14] is Mus musculus. The series is described as follows: Toxicity in collagen-induced B10.RIII mouse arthritis model assessed as change in triglyceride level at 3 mg/kg, po qd for 35 days relative to 1% methylcellulose-treated control. The class given is organism-based. On the set-up: dose 3 mg/kg, route oral. As to conditions: in vivo, 840 h. An outline of the steps: as §2

The subject of series [15] is Mus musculus. Kind of series: Toxicity in collagen-induced B10.RIII mouse arthritis model assessed as change in body fat at 30 mg/kg, po qd for 35 days relative to 30% cremophor-treated control. To be noted: in vivo, 840 h. The class given is organism-based. Details: dose 30 mg/kg, route oral. The gist of the method: as §1
For series [16], the system named is Mus musculus. The series is described as follows: Toxicity in collagen-induced B10.RIII mouse arthritis model assessed as change in body fat at 3 mg/kg, po qd for 35 days relative to 30% cremophor-treated control. The class given is organism-based. On the set-up: dose 3 mg/kg, route oral. As to conditions: in vivo, 840 h. The gist of the method:
as §1

The test system of series [17] is Mus musculus. The series is described as follows: Toxicity in collagen-induced B10.RIII mouse arthritis model assessed as change in body fat at 30 mg/kg, po qd for 35 days relative to 1% methylcellulose-treated control. It counts as organism-based. On the set-up: dose 30 mg/kg, route oral. As to conditions: in vivo, 840 h. The gist of the method:
as §2

Series [18] concerns Mus musculus. Kind of series: Toxicity in collagen-induced B10.RIII mouse arthritis model assessed as change in body fat at 3 mg/kg, po qd for 35 days relative to 1% methylcellulose-treated control. It counts as organism-based. On the set-up: dose 3 mg/kg, route oral. As to conditions: in vivo, 840 h. The gist of the method:
as §2

The subject of series [19] is Mus musculus. The series is described as follows: Toxicity in collagen-induced B10.RIII mouse arthritis model assessed as change in AUC at 30 mg/kg, po qd for 35 days relative to 30% cremophor-treated control. It counts as organism-based. As to conditions: in vivo, 840 h. Details: dose 30 mg/kg, route oral. The gist of the method:
as §1

In series [20] the test system is Mus musculus. The series is described as follows: Toxicity in collagen-induced B10.RIII mouse arthritis model assessed as change in AUC at 3 mg/kg, po qd for 35 days relative to 30% cremophor-treated control. It counts as organism-based. Details: dose 3 mg/kg, route oral. To be noted: in vivo, 840 h. An outline of the steps:
as §1

The test system of series [21] is Mus musculus. The series is described as follows: Toxicity in collagen-induced B10.RIII mouse arthritis model assessed as change in AUC at 30 mg/kg, po qd for 35 days relative to 1% methylcellulose-treated control. Details: dose 30 mg/kg, route oral. The class given is organism-based. To be noted: in vivo, 840 h. An outline of the steps: as §2
Series [22] relates to Mus musculus. Kind of series: Toxicity in collagen-induced B10.RIII mouse arthritis model assessed as change in AUC at 3 mg/kg, po qd for 35 days relative to 1% methylcellulose-treated control. The class given is organism-based. Details: dose 3 mg/kg, route oral. To be noted: in vivo, 840 h. The gist of the method: as §2
For series [23], the target named is T1, Glucocorticoid receptor (Homo sapiens) (UniProt P04150).
T1 sequence (whole entry): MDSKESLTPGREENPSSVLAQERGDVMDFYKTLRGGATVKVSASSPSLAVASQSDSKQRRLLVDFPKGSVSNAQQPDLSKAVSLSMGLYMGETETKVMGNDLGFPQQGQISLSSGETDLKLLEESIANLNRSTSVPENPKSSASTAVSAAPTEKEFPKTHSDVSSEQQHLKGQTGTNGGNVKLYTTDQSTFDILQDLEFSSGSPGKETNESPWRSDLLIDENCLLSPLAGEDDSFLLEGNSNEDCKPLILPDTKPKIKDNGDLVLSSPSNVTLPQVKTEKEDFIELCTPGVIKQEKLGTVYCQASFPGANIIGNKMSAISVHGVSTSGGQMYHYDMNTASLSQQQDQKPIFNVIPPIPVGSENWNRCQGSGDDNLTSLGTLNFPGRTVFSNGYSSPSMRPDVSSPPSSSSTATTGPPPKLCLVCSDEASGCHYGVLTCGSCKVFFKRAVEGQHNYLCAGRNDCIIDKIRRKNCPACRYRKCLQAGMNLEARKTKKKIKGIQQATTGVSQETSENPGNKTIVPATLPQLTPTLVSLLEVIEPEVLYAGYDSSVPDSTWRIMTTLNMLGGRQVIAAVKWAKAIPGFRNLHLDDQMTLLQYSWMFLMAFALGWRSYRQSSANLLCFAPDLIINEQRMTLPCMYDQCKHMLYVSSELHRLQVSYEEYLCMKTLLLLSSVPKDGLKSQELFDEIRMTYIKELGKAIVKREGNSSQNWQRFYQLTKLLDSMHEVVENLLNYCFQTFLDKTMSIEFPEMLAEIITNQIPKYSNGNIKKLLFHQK
The series is described as follows: Agonist activity at glucocorticoid receptor in human […] cells assessed as suppression of vitamin D-induced osteocalcin production at 2 uM after 48 hrs by Gla-type osteocalcin ELISA relative to dexomethasone. The class given is cell-based. An outline of the steps: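 MG-63 human osteosarcoma cells plated at 20000/well in DMEM/F-12 with 1% charcoal-filtered FBS and 10 μg/mL vitamin C. Medium refreshed next day, then vitamin D (10 nM final) added with compound (2 × 10−6 to 10−10 M), duplicates. Incubated 48 h at 37 °C; supernatant osteocalcin measured by Gla-type ELISA. Vitamin D-only wells = 100%. Max efficacy at 2 μM is relative to dexamethasone (100%).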
On the technique in general: An ELISA detects its analyte on a solid surface through an enzyme-linked reagent.

As a reminder, the Emax is the greatest response seen or fitted, relative to the assay's reference. On to `C[C@]12C=CC(=O)C=C1CC[C@@H]1[C@@H]2[C@@H](O)C[C@@]2(C)[C@H]1CC[C@]2(O)C(=O)CO` [PREDNISOLONE], for which the Activity in series [1] is -22%; in series [2], -13%; in series [3], -18%; in series [4], -9%; in series [5] it was 703%; in [6], 36%. The Activity in series [7] is reported as 103%; in series [8], 62%; in [9], 54%; in series [10], 30%; in series [11], 44%; in [12], 39%. Besides, the Activity is 226% in series [13]; 21% in series [14]; 71% in series [15]; 30% in [16]; 68% in series [17]; 48% in series [18]. Further, the Activity in series [19] is recorded as -90%; in [20], -55%; in series [21], -78%; in [22], -43%. Moreover, the Emax in series [23] turned out to be 78%.
